Hits are enriched below; roughly 3.5% of the tested compounds scored in any of these assays.
MrgX1 antagonist: human MrgX1 receptor antagonism, primary screen; Q96LB2; MRGX1-HEK293 calcium flux, Fluo-4, BAM8-22 antagonism; stronger effect = lower value; B-score at 10 µM; 1.3% of 310,000 active;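 active = calcium-response B-score plate-corrected more than 3 library SD below zero, starting fluorescence within 5 deviations, no agonist response on first addition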;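 note: peak minus trough fluorescence over baseline after final BAM8-22 challenge near maximal dose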
Target sequence (Q96LB2 whole entry, looked up): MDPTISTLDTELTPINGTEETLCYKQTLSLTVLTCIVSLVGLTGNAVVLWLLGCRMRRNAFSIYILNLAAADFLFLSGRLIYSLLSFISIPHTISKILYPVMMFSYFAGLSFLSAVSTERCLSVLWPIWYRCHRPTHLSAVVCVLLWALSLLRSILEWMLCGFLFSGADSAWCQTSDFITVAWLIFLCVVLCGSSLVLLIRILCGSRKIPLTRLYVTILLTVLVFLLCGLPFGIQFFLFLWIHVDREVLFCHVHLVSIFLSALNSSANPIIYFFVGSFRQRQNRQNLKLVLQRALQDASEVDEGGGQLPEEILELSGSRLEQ
RGS4 block: human RGS4 inhibition; 0.45% of 310,000 active; B-score at 10 µM; P49798; AID 463165; HEK293 M3R/RGS4 inducible, Fluo-4 calcium flux; stronger effect = higher value; triggered by carbachol at its EC20;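 active = B-score, a plate-corrected calcium signal, over three deviations above library mean, with baseline fluorescence within five deviations of library mean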;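 note: RGS4 expression induced by doxycycline in cells with stable M3 receptor; B-score is computed from the integrated fluorescence ratio over baseline after carbachol; higher B-score means a larger calcium signal and so more RGS4 inhibition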
Target sequence (P49798 whole entry, looked up): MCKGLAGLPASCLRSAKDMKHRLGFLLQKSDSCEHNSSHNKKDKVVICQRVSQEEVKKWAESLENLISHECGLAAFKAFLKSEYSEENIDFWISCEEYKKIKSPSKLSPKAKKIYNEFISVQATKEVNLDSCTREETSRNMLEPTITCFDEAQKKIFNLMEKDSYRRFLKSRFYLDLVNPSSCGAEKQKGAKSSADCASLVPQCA
RGS4 act: potentiators or activators of RGS4; HEK293 M3R/inducible RGS4, carbachol calcium flux Fluo4; stronger effect = lower value; B-score at 10 µM; 0.92% of 310,000 active; AID 463111;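 active = B-score of the integrated calcium signal more than 4 SD below the library mean, with starting fluorescence not abnormally high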;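 note: negative B-score means reduced calcium response which marks RGS4 activation or potentiation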
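Material: M3R-expressing HEK293 line, RGS4 induced by doxycycline | Schedule: Overnight RGS4 induction, 30 min dye load 37 °C, 20 min compound RT | Measured by: Fluo4 fluorescence kinetic imaging of calcium | Read-out: Integrated calcium ratio converted to B score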
MrgX1 ag: agonists of human MrgX1 receptor; AID 588627; 0.44% of 310,000 active; MrgX1-HEK293 cells, Fluo-4 calcium fluorescence, agonist mode; stronger effect = higher value; B-score at 10 µM;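 active = calcium response B-score plate-corrected fluorescence ratio at least 3 library SD, with starting fluorescence B-score inside 5 SD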
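Test system: HEK293 cells stably expressing human MrgX1 receptor; amount: 15,000 cells per well; doses: compound delivered in addition one of three; times: overnight plating before 1 h dye loading; detection: Fluo-4 NW calcium-flux fluorescence, kinetic read; read-out basis: B-scored fluorescence response ratio; controls: positive and negative controls per plate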
MrgX1 PAM: human MrgX1 positive allosteric modulation, primary screen; 0.63% of 310,000 active; Q96LB2; MrgX1-HEK293, Fluo-4 calcium flux, FDSS; stronger effect = higher value; B-score at 10 µM; AID 588675;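 active = plate-corrected calcium response at least 3 library SD above typical, normal starting fluorescence, not activating the receptor alone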;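 note: compound read alongside a low EC10 to EC30 dose of BAM8-22 agonist; peak minus trough fluorescence over baseline measured at the second addition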
* = called active by the depositor; i = inactive; x = no result shown.

SMILES	MrgX1 antagonist	RGS4 block	RGS4 act	MrgX1 ag	MrgX1 PAM
COc1cc(/C=C2/C(=O)NN(c3cccc(C)c3)C2=O)cc([N+](=O)[O-])c1O	-9.6*	i	i	i	i
CC(OC(=O)c1cc(S(=O)(=O)N(C)c2ccccc2)ccc1Cl)C(=O)Nc1ccc2c(c1)OCCO2 (configuration not stated)	i	i	i	i	i
CCCCCCc1cc2cc(C(=O)NCc3ccccc3)c(=N)oc2cc1O	i	i	i	i	7*
C/C(=N\OC(=O)NC(C)C)c1sc(-c2ccc(Cl)cc2)nc1C	i	i	i	i	17*
O=C(N/N=C/c1cccc(C(F)(F)F)c1)c1cc2c(s1)-c1ccccc1CC2	-7.8*	i	i	i	i
COc1ccc(Cl)cc1C(=O)NNC(=S)NC(=O)c1cc(-c2ccc(Cl)cc2)nc2ccccc12	-7.3*	i	-8.4*	i	i
Cc1cccc(N(CC(=O)NC2CCCCC2)C(=O)Cn2nnc(-c3ccc(C)o3)n2)c1	i	i	i	i	i
CCc1ccc2oc(C(=O)NCC(c3ccc(OC)cc3)N3CCCCC3)c(C)c2c1 (configuration not stated)	i	i	-8.1*	i	i
O=S(=O)(c1ccc(Cl)c(Cl)c1)c1snnc1-c1ccccc1	x	i	-7.3*	x	x
CN(C)CC[C@@H](c1ccc(Br)cc1)c1ccccn1	i	i	i	i	i
O=S1(=O)NC(CC2=CCCCC2)C2CCCCC2O1 (configuration not stated)	i	i	i	i	i
O=C(/C=C/c1ccccc1)c1ccccn1	i	i	i	39*	i
CCc1nc(SCC(=O)N2CCCCC2)c2c(=O)n(C)c(=O)n(C)c2n1	i	i	i	i	i
COc1ccccc1NS(=O)(=O)c1ccc2c(c1)CCN2C(=O)CCC(=O)O	i	i	i	i	i
O=C1CC(N2CCN(Cc3ccc4c(c3)OCO4)CC2)C(=O)N1CCc1ccccc1 (configuration not stated)	i	i	i	i	i
Cc1cc(=O)oc2c(C)c3occc3cc12	i	i	i	i	i
CCOC(=O)C1(Cc2cccc(OC)c2)CCCN(C(=O)CSC)C1 (configuration not stated)	i	i	i	i	i
CN(Cc1ccc(F)cc1)C(=O)c1cc(COc2ccc(-n3cncn3)cc2)on1	i	i	i	i	i
COc1ccc(/C=C/C(=O)NC2CCCCCCC2)cc1S(=O)(=O)N1CCOCC1	i	i	i	i	i
CN(C)CC/C=C1\c2cc(F)ccc2CSc2ccccc21	i	i	-8.8*	i	i
O=C(CCCCCNc1nc(=S)[nH]c2ccccc12)NCCc1c[nH]c2ccccc12	i	i	i	i	i
CC(=O)Nc1cccc(C(=O)/C=C/c2ccc(/C=C/C(=O)c3cccc(NC(C)=O)c3)cc2)c1	i	4.8*	i	i	i
Cc1ccc(OCCn2c(=O)n(C)c3ccccc32)cc1	i	i	-7.2*	i	i
CCOC(=O)C1=C(C)Nc2ccccc2N=C1NC(=O)C(CC)c1ccccc1 (configuration not stated)	i	i	i	i	i
O=c1c2ccccc2c(/C=N/NS(=O)(=O)c2ccccc2)c(O)n1-c1ccccn1	i	i	i	52*	i
SMILES	MrgX1 antagonist	RGS4 block	RGS4 act	MrgX1 ag	MrgX1 PAM
CCCC1=Nc2cc(C(=O)N3CCN(c4ccccn4)CC3)ccc2Sc2ccc(C)cc21	i	i	-7.5*	i	i
CCN(CC)c1ccc2cc(C(=O)NCc3ccc(F)cc3)c(=N)oc2c1	i	i	i	37*	i
CN1CCCCC1CCN1c2ccccc2Sc2ccc(S(C)=O)cc21 (configuration not stated)	i	i	-7.3*	i	i
Cc1cc(C)n2nc3ccccc3c2n1	i	i	i	i	i
CCN(CC)CCN1C(=O)/C(=C\c2ccc(Cl)c([N+](=O)[O-])c2)SC1=Nc1ccc(OC)cc1	i	27*	i	i	i
CCCCC(CC)CN=C(N)NC(N)=NCCCCCCN=C(N)NC(N)=NCC(CC)CCCC (configuration not stated)	i	x	x	170*	i
Cc1[nH]n(-c2ccccc2)c(=O)c1C(c1ccc(O)c([N+](=O)[O-])c1)c1c(C)[nH]n(-c2ccccc2)c1=O	i	5.1*	i	i	i
CCc1cc(C(=O)N/N=C/c2ccc(O)cc2O)c2ccccc2n1	i	i	i	i	i
COc1ccccc1OCCC(=O)OCC(=O)NC(C)c1ccccc1 (configuration not stated)	-6.1*	i	i	i	i
Oc1cc2c(c(Cl)c1O)CCNCC2c1ccccc1 (configuration not stated)	i	i	i	i	i
CN(C)CCCNC(=O)C(=O)NCC1CCCO1 (configuration not stated)	i	i	i	i	i
O=C(NN1C(=O)/C(=C/C=C/c2ccco2)SC1=S)c1ccccc1O	-4.6*	i	i	i	i
CCc1ccc(N=C2NC(=O)/C(=C/c3cc(OC)c(O)c(OC)c3)S2)cc1	-7.6*	i	i	i	i
CC(=O)Nc1ccc(Cl)c(-c2nc3ncccc3o2)c1	i	i	i	i	i
O=C1NC(=Nc2ccc(Cl)cc2)/C(=C/c2ccco2)S1	i	i	i	i	i
Nc1c(C(=O)c2ccccc2)oc2ccccc12	i	i	i	i	i
COc1ccccc1NS(=O)(=O)c1cc(C(=O)NCC(c2ccco2)N2CCCCC2)ccc1C (configuration not stated)	-5.4*	i	i	i	i
CCN(C(=O)CSc1nnc(COc2cccc(C)c2)o1)c1nc(C)cs1	i	i	i	i	i
COc1nc(N(c2ccccc2)c2ccccc2)nc(-n2ccnc2)n1	i	i	i	i	12*
O=C(NNC(=O)C1CCCCC1)c1cnccn1	i	i	i	i	i
